This note sets out measurements from ChEMBL document CHEMBL4765291, “Design, synthesis and biological evaluation of novel 3,4-dihydro-2(1H)-quinolinone derivatives as potential chitin synthase inhibitors and antifungal agents” (Eur J Med Chem, 2020).

The test system of test [1] is Aspergillus flavus. Description: Synergistic antifungal activity against Aspergillus flavus ATCC 16870 assessed as fractional inhibitory concentration index in presence of Polyoxin B by two-fold broth dilution checkerboard method. It counts as functional. In short, it runs like this:
(§1)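 Checkerboard combined with two-fold broth dilution, pairing test compound with fluconazole or polyoxin B. FIC index = (MIC A combined/MIC A alone) + (MIC B combined/MIC B alone); >2 antagonistic, 1–2 additive, ≤1 synergistic. Three independent repeats.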
For orientation: Dilution methods test growth across graded concentrations, often in twofold steps.

Test [2] relates to Aspergillus fumigatus. The test can be described thus: Synergistic antifungal activity against Aspergillus fumigatus GIMCC 3.19 assessed as fractional inhibitory concentration index in presence of fluconazole by checkerboard method. It counts as functional. A digest of the protocol:
as §1

The next test relates to Bacillus subtilis. Description: Antibacterial activity against Bacillus subtilis ATCC 6633. In kind it is functional. In short, it runs like this:
(§2)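 Two-fold serial broth dilution in 96-well plates following National Committee standards; compounds tested at different concentrations. Medium: beef extract peptone (1% peptone, 0.3% beef extract, 0.5% NaCl). Incubation 18–24 h. MIC recorded; streptomycin and norfloxacin as control drugs; each group tested in triplicate.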

Test [3] relates to Aspergillus flavus. The test can be described thus: Antifungal activity against Aspergillus flavus ATCC 16870 incubated for 48 hrs by two-fold broth dilution analysis. It counts as functional. In short, it runs like this:
(§3)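 Stock solutions in DMSO, diluted to 0.25–512 µg/mL; two-fold serial broth dilution in 96-well plates. Fungi grown on modified Sabouraud chloramphenicol agar (1% peptone, 2% glucose, […]). Incubated 48 h at 37 °C, then MIC (µg/mL) recorded. Fluconazole and polyoxin B as positive controls; each group tested in triplicate.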

In test [4] the test system is Candida albicans. The test can be described thus: Antifungal activity against Candida albicans ATCC 90023 incubated for 48 hrs by two-fold broth dilution analysis. It counts as functional. In short, it runs like this: as §3
The next test concerns Candida tropicalis. The test can be described thus: Inhibition of Candida tropicalis ATCC 750 chitin synthase at 300 ug/ml using UDP-GlcNAc as substrate relative to control. The following applies: dose 300.0 µg/ml. In short, it runs like this:
(§4)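 Chitin synthase prepared from C. tropicalis ATCC 750 by low- and high-speed centrifugation. DMSO stocks (10 mg/mL) diluted in 50 mM Tris-HCl pH 7.5; test concentrations 300–9.375 µg/mL. Chitin synthesized in WGA-coated wells, bound with WGA-HRP, washed, developed with TMB/H2O2, stopped with 2 M H2SO4, OD read. Duplicate; polyoxin B positive control.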

The test system of test [5] is Candida albicans. The test can be described thus: Antifungal activity against Candida albicans ATCC 76615 incubated for 48 hrs by two-fold broth dilution analysis. In kind it is functional. A digest of the protocol: as §3
Test [6] deals with Candida albicans. The test can be described thus: Synergistic antifungal activity against Candida albicans ATCC 76615 assessed as fractional inhibitory concentration index in presence of Polyoxin B by checkerboard method. It counts as functional. A digest of the protocol:
as §1

The test system of the next test is Proteus vulgaris. Description: Antibacterial activity against Bacillus proteus ATCC 8427. It counts as functional. A digest of the protocol:
as §2

Test [7] has as its system Cryptococcus neoformans. Description: Antifungal activity against Cryptococcus neoformans ATCC 32719 incubated for 48 hrs by two-fold broth dilution analysis. It counts as functional. A digest of the protocol:
as §3

Test [8] has as its system Staphylococcus aureus. Description: Antibacterial activity against methicillin-resistant Staphylococcus aureus N. 315. It counts as functional. A digest of the protocol: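 Two-fold serial broth dilution in 96-well plates per national clinical standard; beef extract peptone medium (1% peptone, 0.3% beef extract, 0.5% NaCl, […]). Compounds from DMSO stock diluted to test concentrations; incubation 18–24 h. MIC recorded; each group tested independently in triplicate.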

The test system of test [9] is Aspergillus fumigatus. The test can be described thus: Synergistic antifungal activity against Aspergillus fumigatus GIMCC 3.19 assessed as fractional inhibitory concentration index in presence of Polyoxin B by checkerboard method. It counts as functional. A digest of the protocol:
as §1

In test [10] the test system is Cryptococcus neoformans. The test can be described thus: Synergistic antifungal activity against Cryptococcus neoformans ATCC 32719 assessed as fractional inhibitory concentration index in presence of Polyoxin B by checkerboard method. It counts as functional. A digest of the protocol: as §1
A further test deals with Escherichia coli. The test can be described thus: Antibacterial activity against Escherichia coli JM 109.
In a further test the test system is Pseudomonas aeruginosa. The test can be described thus: Antibacterial activity against Pseudomonas aeruginosa ATCC 9027. It counts as functional. A digest of the protocol: as §2
Test [11] concerns Cryptococcus neoformans. The test can be described thus: Synergistic antifungal activity against Cryptococcus neoformans ATCC 32719 assessed as fractional inhibitory concentration index in presence of fluconazole by checkerboard method. In kind it is functional. A digest of the protocol:
as §1

Test [12] deals with Candida albicans. Description: Synergistic antifungal activity against Candida albicans ATCC 90023 assessed as fractional inhibitory concentration index in presence of Polyoxin B by checkerboard method. It counts as functional. A digest of the protocol: as §1
Test [13] can be described thus: Inhibition of Candida tropicalis ATCC 750 chitin synthase using UDP-GlcNAc as substrate. In short, it runs like this:
as §4

The test system of test [14] is Candida albicans. The test can be described thus: Synergistic antifungal activity against Candida albicans ATCC 76615 assessed as fractional inhibitory concentration index in presence of fluconazole by checkerboard method. It counts as functional. In short, it runs like this: as §1
Test [15] in a line: Noncompetitive inhibition of Candida tropicalis ATCC 750 chitin synthase using […] as substrate by Lineweaver-Burk plot. In short, it runs like this:
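Same WGA-capture chitin synthase assay, run with UDP-GlcNAc at 0.5, 1.0, 1.5 and 2.0 mM and inhibitor at 0, 0.032, 0.126 and 0.25 mM. Inhibition type read from Lineweaver-Burk plots; Ki taken from the intersection of the lines.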

The test system of test [16] is Candida albicans. Description: Synergistic antifungal activity against Candida albicans ATCC 90023 assessed as fractional inhibitory concentration index in presence of fluconazole by checkerboard method. It counts as functional. In short, it runs like this:
as §1

In test [17] the test system is Aspergillus fumigatus. The test can be described thus: Antifungal activity against Aspergillus fumigatus GIMCC 3.19 incubated for 48 hrs by two-fold broth dilution analysis. In kind it is functional. In short, it runs like this: as §3
Test [18] deals with Staphylococcus aureus. Description: Antibacterial activity against Staphylococcus aureus ATCC 25923. In kind it is functional. In short, it runs like this:
as §2

Test [19] has as its system Aspergillus flavus. The test can be described thus: Synergistic antifungal activity against Aspergillus flavus ATCC 16870 assessed as fractional inhibitory concentration index in presence of fluconazole by checkerboard method. In kind it is functional. A digest of the protocol: as §1

As a reminder, the MIC is the lowest concentration that inhibits growth of the organism. Low readings indicate inhibition by little substance, high ones a need for much substance. As a reminder, the inhibition is the drop in the measured response relative to a control, in per cent. Low readings indicate a response near the control, high ones a response far below the control. Usually IC50 stands for the concentration that inhibits the measured activity by half. High values mean weaker potency, low ones greater potency. The term Ki denotes the equilibrium dissociation constant of an inhibitor or competing ligand from its target. High values mean a looser hold on the target, low ones a stronger hold on the target.

In brackets after ≈: the same amount, converted by molar mass.

As to `Cc1cccc(NC(=O)/C=C/C(=O)NC2Cc3ccccc3NC2=O)c1` (configuration not stated), the “fractional inhibitory concentration index (FICI)” value in the test with Aspergillus flavus [1] amounted to 1; in the test with Aspergillus fumigatus [2] it was 0.75; in the test with Candida albicans [6], 1; in the test with Aspergillus fumigatus [9] it was 0.75; with Cryptococcus neoformans [10] it was 2; in the test on Cryptococcus neoformans [11], 1.5. Also, the “fractional inhibitory concentration index (FICI)” value with Candida albicans [12] is recorded as 0.375; with Candida albicans [14], 1.5; in the test with Candida albicans [16] it was 0.5; in the test with Aspergillus flavus [19] it was 1.5. For the same molecule, the minimal inhibitory concentration (MIC) against Bacillus subtilis amounted to 256 µg/mL (≈ 733 µM); in the test with Aspergillus flavus [3], 2 µg/mL (≈ 5.72 µM); with Candida albicans [4] it was 1 µg/mL (≈ 2.86 µM); in the test on Candida albicans [5] it was 2 µg/mL (≈ 5.72 µM); with Proteus vulgaris, 256 µg/mL (≈ 733 µM); against Cryptococcus neoformans [7], 64 µg/mL (≈ 183 µM). Further, the MIC against Staphylococcus aureus [8] amounted to 512 µg/mL (≈ 1470 µM); against Escherichia coli it was 512 µg/mL (≈ 1470 µM); in the test on Pseudomonas aeruginosa, 512 µg/mL (≈ 1470 µM); in the test on Aspergillus fumigatus [17] it was 4 µg/mL (≈ 11.4 µM); against Staphylococcus aureus [18] it was 128 µg/mL (≈ 366 µM). The molecule further came in with an inhibition in the test with Candida tropicalis of 78.3%. Moreover, the IC50 in test [13] was 90 µM. This molecule had a Ki in test [15] of 120 µM.

In the case of `COc1ccccc1NC(=O)/C=C/C(=O)NC1Cc2ccccc2NC1=O` (configuration not stated), the “fractional inhibitory concentration index (FICI)” value with Aspergillus flavus [1] turned out to be 0.75; in the test on Aspergillus fumigatus [2], 0.375; in the test on Candida albicans [6], 0.5; in the test with Aspergillus fumigatus [9], 0.375; with Cryptococcus neoformans [10], 1; with Cryptococcus neoformans [11] it was 0.5. In addition, the “fractional inhibitory concentration index (FICI)” value came to 0.375 in the test with Candida albicans [12], 0.75 in the test with Candida albicans [14], 0.5 with Candida albicans [16] and 1 in the test on Aspergillus flavus [19]. Further, the minimal inhibitory concentration (MIC) in the test with Bacillus subtilis amounted to 256 µg/mL (≈ 701 µM); with Aspergillus flavus [3], 2 µg/mL (≈ 5.47 µM); in the test on Candida albicans [4], 1 µg/mL (≈ 2.74 µM); in the test with Candida albicans [5], 1 µg/mL (≈ 2.74 µM); in the test on Proteus vulgaris, 256 µg/mL (≈ 701 µM); with Cryptococcus neoformans [7] it was 8 µg/mL (≈ 21.9 µM). Further, the minimum inhibitory concentration (MIC) in the test with Staphylococcus aureus [8] was found to be 256 µg/mL (≈ 701 µM); against Escherichia coli, 256 µg/mL (≈ 701 µM); in the test with Pseudomonas aeruginosa it was 512 µg/mL (≈ 1400 µM); against Aspergillus fumigatus [17] it was 4 µg/mL (≈ 10.9 µM); with Staphylococcus aureus [18] it was 128 µg/mL (≈ 350 µM). In the test on Candida tropicalis, this molecule came in with an inhibition of 82.3%. The concentration for half-maximal inhibition (IC50) in test [13] turned out to be 160 µM.
